Lipid droplet – inhibitors of hepatocyte lipid droplet formation, primary screen, imaging, high-throughput imaging, BODIPY stain. AML12 mouse hepatocytes, oleate lipid droplets. inhibition, % at 6.5 µM. 0.4% of 240,000 active. AID 1656, 2009;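 active means lipid droplet intensity inhibited by at least 50%, with more than 500 cells counted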
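Test system: AML12 hepatocytes (mouse); reagent: oleate loading, 100 µM; dosing: one dose, 6.5 µM compound; incubation: overnight exposure; signal: fluorescence imaging, 20x objective, two fields per well; read-out basis: % inhibition of corrected integrated BODIPY droplet signal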
Tb MetRS inh – T. brucei MetRS inhibitors, primary screen, biochemical, luminescence | methionyl-tRNA synthetase (Trypanosoma brucei brucei) | purified T. brucei MetRS, ATP depletion, Kinase-Glo luminescence | inhibition, % at 11.9 µM | 0.4% of 360,000 active;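 active means inhibition above a per-plate cutoff of the control wells' mean inhibition plus 3 SD, cut at about 5.5% in these data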
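Dosing: 11.9 µM compound single dose, 0.9% DMSO; Assay system: purified T. brucei MetRS enzyme; Measured by: Kinase-Glo luciferase luminescence reporting remaining unconsumed ATP; Schedule: 15 min plus 2 h at 25 °C.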
HCV core dimer – inhibitors of HCV core protein dimerization, primary screen, biochemical, TR-FRET, high-throughput | 0.33% of 300,000 active | inhibition, % at 5 µM | TR-FRET GST/Flag-core106 dimerization, 1536-well;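 active means inhibition above the mean of all tested compounds plus 3 SD, set per screening campaign, cut at about 45% in these data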
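Assay system: GST-tagged and Flag-tagged HCV core protein residues 1-106 / Times: compound-protein-antibody incubation 4 h at 22.5 °C / Signal: time-resolved FRET, ex 340 nm, em 617 and 671 nm / Evaluation: % inhibition based on acceptor/donor emission ratio / Benchmarks: wells lacking GST-core106 and wells with excess unlabelled core106 / Repeats: singlicate, one well per compound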
HCV NS3 hel inh – inhibitors of HCV NS3 helicase, primary screen, biochemical, Cy5 molecular beacon fluorescence. Hepatitis C virus NS3 helicase. NS3 helicase DNA unwinding. inhibition, % at 10.9 µM. 0.56% of 290,000 active. AID 1800, 2009;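 active means inhibition above the mean of all tested compounds plus 3 SD, set per campaign, cut at about 35% in these data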
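assay system = NS3 helicase fragment of HCV | buffer or medium = MOPS pH 6.5, MgCl2, DTT, Tween20, BSA | timing = 60 min unwinding reaction at 25 °C after ATP addition | signal = Cy5 beacon fluorescence read at start and 1 h | read-out basis = % inhibition of unwinding | control set = low DMSO, high thioflavine S at 110 µM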
NS3 helicase cf – HCV NS3 helicase inhibitors, retest, confirmation, biochemical, Cy5 molecular beacon fluorescence, triplicate. shares compounds with HCV NS3 hel inh. 31% of 1,600 active. NS3 helicase DNA unwinding. inhibition, % at 10.9 µM. AID 1943, 2009;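 active means inhibition above the mean of all tested compounds plus 3 SD, cutoff set per campaign, cut at about 36% in these data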
DNA FID counter – compounds displacing fluorescent DNA intercalator, artefact control for HCV NS3 helicase inhibitor project, biochemical, FID fluorescence, triplicate; AID 1945, 2009; DNA fluorescent intercalator displacement; shares compounds with HCV NS3 hel inh; inhibition, % at 7.9 µM; 4% of 1,600 active; in the data active means inhibition above about 37%;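 further: higher means more displacement of ethidium bromide from the DNA hairpin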
Each line names hits and unclear results; the compound was inactive in the other large screens (follow-up assays come after a bar, where shown). An excerpt weighted towards active compounds, which were near 1.3% of everything screened.

COc1cccc(NC(=O)COc2cc(O)c3c(c2)OC(C)(C)CC3=O)c1	HCV NS3 hel inh 83.1 (no result: Lipid droplet) | NS3 helicase cf inactive | DNA FID counter inactive
Cc1ccc(-n2c(C)cc(-c3csc(N)n3)c2C)cc1	HCV NS3 hel inh 83 | NS3 helicase cf inactive | DNA FID counter inactive
Cc1nn(-c2ccccc2)c2c1C(c1ccc([N+](=O)[O-])cc1)N1C(=N2)C(=O)Nc2ccccc21 (stereo not drawn)	none
CCCn1c(SCC(=O)NNC(=O)c2ccc(C)cc2)nnc1C(C)C	none
CC(=O)[C@H]1CC[C@@H](c2ccccc2)N(S(=O)(=O)c2ccc(C)cc2)C1	none (no result: Lipid droplet, HCV core dimer, HCV NS3 hel inh)
O=C(N/N=C/c1cc([N+](=O)[O-])ccc1O)C(O)(c1ccccc1)c1ccccc1	HCV NS3 hel inh 46 | NS3 helicase cf inactive | DNA FID counter inactive
CNC(=S)NNC(=O)c1sccc1OCc1ccc(Cl)cc1Cl	none (no result: Lipid droplet)
O=C(O)CCC(=O)N1N=C(c2c(-c3ccccc3)c3cc(Cl)ccc3[nH]c2=O)CC1c1ccco1 (stereo not drawn)	HCV NS3 hel inh 41 | NS3 helicase cf 48 | DNA FID counter inactive
O=[N+]([O-])c1cc(Br)c(O)c(C=Nc2ccc(N3CCOCC3)cc2)c1	HCV NS3 hel inh 37 | NS3 helicase cf inactive | DNA FID counter inactive
CC(/C=N/NC(=O)Cc1cc(=O)[nH][nH]1)=C\c1ccccc1	HCV NS3 hel inh 39 (no result: Lipid droplet) | NS3 helicase cf inactive | DNA FID counter inactive
C=CCOc1cccc(C2C(C(=O)c3ccco3)=C(O)C(=O)N2Cc2ccco2)c1 (stereo not drawn)	HCV NS3 hel inh 38.1 | NS3 helicase cf inactive | DNA FID counter inactive
O=C(NCc1ccccc1)C1C(=O)Nc2ccccc2C(=O)N1c1ccc2c(c1)OCCO2 (stereo not drawn)	none (no result: Lipid droplet, HCV core dimer, HCV NS3 hel inh)
CCOc1ccc2[nH]c3c(NCCO)ncnc3c2c1	none (no result: HCV core dimer)
CC(C)c1ccc(C(CC(=O)c2ccc(Cl)cc2)C(=O)O)cc1 (stereo not drawn)	HCV NS3 hel inh 37 (no result: Lipid droplet) | NS3 helicase cf 68 | DNA FID counter inactive
c1cncc(-c2ccc3ncnc(NCc4ccc5c(c4)OCO5)c3c2)c1	none (no result: Lipid droplet, HCV core dimer, HCV NS3 hel inh)
O=C(NCc1ccccc1)C(c1ccccc1)N(C(=O)c1csnn1)c1ccccc1 (stereo not drawn)	none
O=[N+]([O-])c1cc([N+](=O)[O-])c2cc3ccccc3nc2c1	HCV NS3 hel inh 36.2 | NS3 helicase cf inactive | DNA FID counter inactive
CN1CCN(C(=O)C2Cc3c(-c4ccc5c(c4)OCO5)ccnc3O2)CC1 (stereo not drawn)	none (no result: Lipid droplet, HCV core dimer, HCV NS3 hel inh)
O=C(Nc1nnc(-c2ccccc2)o1)c1nc2ccccc2s1	none (no result: HCV NS3 hel inh)
C/C(=N\NC(=O)CC1(C)OCCO1)c1cccs1	HCV NS3 hel inh 46 | NS3 helicase cf inactive | DNA FID counter inactive
CCc1cc2c(=O)n(Cc3ccco3)c(SCC(=O)NCC3CCCO3)nc2s1 (stereo not drawn)	none
CCCC(C(=O)O)N1C(=O)/C(=C/c2cccn2C)SC1=S (stereo not drawn)	HCV NS3 hel inh 36.4 | NS3 helicase cf 39.0 | DNA FID counter inactive
CN(C)C(=O)Nc1ccccc1CC[N+](=O)[O-]	none
O=C(O)c1ccc(-c2ccco2)n1Cc1ccccc1	HCV NS3 hel inh 45 | NS3 helicase cf inactive | DNA FID counter inactive
C=CCNc1ncnc2ccccc12	none (no result: Lipid droplet)
CCN(CC)c1ccc(N=Cc2ccc([N+](=O)[O-])o2)cc1	HCV NS3 hel inh 57.1 | NS3 helicase cf inactive | DNA FID counter inactive
Cc1cc2c(c(=O)o1)C(CCC1CCCCC1)C(C#N)=C(N)O2 (stereo not drawn)	HCV NS3 hel inh 39 | NS3 helicase cf inactive | DNA FID counter inactive
C[C@@H]1CCCCO[C@@H](CN(C)S(=O)(=O)c2cn(C)cn2)[C@@H](C)CN([C@H](C)CO)C(=O)c2cc(NC(=O)Nc3ccc(C(F)(F)F)cc3)ccc2O1	none (no result: Lipid droplet, HCV core dimer, HCV NS3 hel inh)
CC1=NN(c2ccccc2)C(=O)C1C=Nc1ccc(N(C)C)cc1 (stereo not drawn)	HCV NS3 hel inh 44 | NS3 helicase cf inactive | DNA FID counter inactive

Screening results as filed in PubChem.
